Assay results as given in PMC10237409 (Neuro-Oncology, 2022).
Like-named read-outs stand apart in the source and are kept apart here.

Legend:
orthotopic glioblastoma = conditions: cited from earlier work
glioblastoma = conditions: cited from earlier work
[1] = assay type: in vivo; conditions: human, plasma, oral, 30 mg/day; for AUC(0-t): GM AUC0-24, plasma; for Cmax: GM Cmax; for Tmax: Median tmax (range)
Summary of the method: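 Patients took 30 mg/day orally on days 1–4 before resection. Plasma was sampled at multiple time points through cycle 1 and at surgery, then assayed by LC-MS/MS (High Assay Range). Cmax, tmax, AUC and t½ came from non-compartmental analysis and were summarised as geometric means.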

[2] = system: advanced cancers, including high-grade gliomas; conditions: 45 mg/day 4 days on/24 days off per 28-day cycle; cited from earlier work
[3] = stated without reference; cited from earlier work
CCR1 mRNA = CCR1 mRNA in whole blood; assay type: in vivo, human; conditions: after the fourth preoperative dose, 30 mg/day; mean (SD ± 28.5)
Summary of the method: (§1)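 Patients took 30 mg/day orally on days 1–4 before salvage resection. Blood samples for pharmacodynamics were drawn at multiple time points through cycle 1 and at surgery. CCR1 and HEXIM1 expression in blood was measured by RNA-Seq.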

HEXIM1 mRNA = HEXIM1 mRNA in whole blood; assay type: in vivo, human; conditions: 72–96 h after the first preoperative dose, 30 mg/day
Summary of the method: as §1

[4] = assay type: in vivo, human
Summary of the method: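 Patients took 30 mg/day orally on days 1–4, with salvage resection planned 6–24 h after the day 4 dose. Resected tumour (contrast-enhancing and non-enhancing where possible), CSF and time-matched plasma were collected during surgery. Results were summarised as geometric means. Free tissue concentration and unbound partition coefficient were estimated from plasma protein binding and tissue binding.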

[5] = Safety: treatment-related adverse events; assay type: in vivo, human
Summary of the method: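 AEs were coded with MedDRA 24.0 and graded by NCI CTCAE 5.0. They were reported separately for the preoperative period (30 mg/day days 1–4, until maintenance start) and for postoperative maintenance (45 mg/day 4 days on/24 days off per 28-day cycle, onward). Maintenance continued until progression, unacceptable toxicity or consent withdrawal.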

[6] = postoperative maintenance 45 mg/day 4 days on/24 days off, n = 16
[7] = preoperative 30 mg/day days 1–4, n = 20

Cc1sc2c(c1C)C(c1ccc(Cl)cc1)=N[C@@H](CC(=O)Nc1ccc(O)cc1)c1nnc(C)n1-2 [OTX015]
Antitumor activity (orthotopic glioblastoma): showed antitumor activity | Penetration of brain tumor tissue (orthotopic glioblastoma; markedly lower concentrations in peritumoral and distant brain tissue): high penetration of brain tumor tissue | Clinical efficacy (study outcome) (glioblastoma): lack of efficacy

Cn1cc(-c2cc(S(C)(=O)=O)ccc2OCC2CC2)c2ccccc2c1=O [Trotabresib]
half-life [1]: 2760 min | AUC(0-t) ([1]; cycle 1 day 1, GM (% GCV)): 5080 ng·h/mL | AUC(0-t) ([1]; cycle 1 day 4, GM (% GCV)): 11200 ng·h/mL | Cmax ([1]; cycle 1 day 1, GM (% GCV)): 392 ng/mL | Cmax ([1]; cycle 1 day 4, GM (% GCV)): 720 ng/mL | Tmax ([1]; cycle 1 day 1): 1.5 h | Tmax ([1]; cycle 1 day 4): 1.9 h | Prolonged progression-free survival (PFS) in some patients [2]: up to 3 years | Lipophilicity [3]: high lipophilicity | Blood levels of CCR1 mRNA, % of baseline levels (CCR1 mRNA): 45.8% | Blood levels of HEXIM1 mRNA versus baseline (HEXIM1 mRNA): increased from baseline in all patients | Plasma concentration at the time of surgery, GM (% GCV) ([4]; after 30 mg/day days 1–4, n = 19): 1.02 µM | GM free (tissue binding-corrected) trotabresib concentration in brain tissue ([4]; calculated, n = 20, GM (% GCV)): 0.028 µM | CSF concentration, GM (% GCV) ([4]; n = 13): 0.14 µM | Brain tumor tissue concentration, GM (% GCV) ([4]; resected tissue after 30 mg/day days 1–4, n = 20): 0.74 µM | Serious TRAEs ([5]; overall study): No serious TRAEs | Treatment discontinuation due to AEs ([5]; overall study): No patients discontinued treatment due to AEs | Any TRAE, any grade, patients [5, 6]: 100% | Asthenia, grade 3/4 TRAE, number of patients [5, 6]: 1 patient | Thrombocytopenia, grade 3/4 TRAE, number of patients [5, 6]: 5 patients | Dose reduction due to thrombocytopenia, number of patients ([5]; postoperative treatment period, 45 mg/day): 1 patient | Dose interruptions due to AEs, number of patients ([5]; postoperative treatment period, 45 mg/day, thrombocytopenia in 2, pancreatitis in 1): 3 patients | Surgery delayed or canceled due to an AE ([5]; preoperative 30 mg/day days 1–4): No patients | ALT increased, grade 3/4 TRAE, number of patients [5, 7]: 1 patient | Any TRAE, any grade, patients [5, 7]: 60% | Any TRAE, grade 3/4, patients [5, 7]: 10% | Lymphopenia, grade 3/4 TRAE, number of patients [5, 7]: 1 patient | Thrombocytopenia, grade 1/2, patients [5, 7]: 25%
